Reference: ChEMBL document CHEMBL3734675, “Synthesis, antimycobacterial and antibacterial activity of fluoroquinolone derivatives containing an 3-alkoxyimino-4-(cyclopropylanimo)methylpyrrolidine moiety” (2015)

What was measured:
Format in all cases: functional
[1] = tested on: Escherichia coli; assay: Antibacterial activity against Escherichia coli ATCC 25922 after 18 to 24 hrs by two-fold serial dilution method
In short: (§1)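 Twofold serial dilution in agar media against Gram-positive and Gram-negative strains. Plates incubated at 35 °C for 18–24 h. MIC read as the lowest compound concentration giving complete inhibition of bacterial growth.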

[2] = tested on: Escherichia coli; assay: Antibacterial activity against extended-spectrum beta-lactamase producing Escherichia coli 14-1 after 18 to 24 hrs by two-fold serial dilution method; in short: as §1
[3] = tested on: Escherichia coli; assay: Antibacterial activity against extended-spectrum beta-lactamase producing Escherichia coli 14-2 after 18 to 24 hrs by two-fold serial dilution method; in short: as §1
[4] = tested on: Escherichia coli; assay: Antibacterial activity against Escherichia coli 14-1 after 18 to 24 hrs by two-fold serial dilution method; in short: as §1
[5] = tested on: Escherichia coli; assay: Antibacterial activity against Escherichia coli 14-2 after 18 to 24 hrs by two-fold serial dilution method; in short: as §1
[6] = tested on: Klebsiella pneumoniae; assay: Antibacterial activity against extended-spectrum beta-lactamase producing Klebsiella pneumoniae 14-17 after 18 to 24 hrs by two-fold serial dilution method; in short: as §1
[7] = tested on: Klebsiella pneumoniae; assay: Antibacterial activity against extended-spectrum beta-lactamase producing Klebsiella pneumoniae 14-18 after 18 to 24 hrs by two-fold serial dilution method; in short: as §1
[8] = tested on: Klebsiella pneumoniae; assay: Antibacterial activity against extended-spectrum beta-lactamase producing Klebsiella pneumoniae 14-19 after 18 to 24 hrs by two-fold serial dilution method; in short: as §1
[9] = tested on: Klebsiella pneumoniae; assay: Antibacterial activity against Klebsiella pneumoniae 14-1 after 18 to 24 hrs by two-fold serial dilution method; in short: as §1
[10] = tested on: Klebsiella pneumoniae; assay: Antibacterial activity against Klebsiella pneumoniae 14-2 after 18 to 24 hrs by two-fold serial dilution method; in short: as §1
[11] = tested on: Klebsiella pneumoniae; assay: Antibacterial activity against Klebsiella pneumoniae 14-3 after 18 to 24 hrs by two-fold serial dilution method; in short: as §1
[12] = tested on: Klebsiella pneumoniae; assay: Antibacterial activity against Klebsiella pneumoniae 14-4 after 18 to 24 hrs by two-fold serial dilution method; in short: as §1
[13] = tested on: Pseudomonas aeruginosa; assay: Antibacterial activity against Pseudomonas aeruginosa ATCC 27853 after 18 to 24 hrs by two-fold serial dilution method; in short: as §1
[14] = tested on: Pseudomonas aeruginosa; assay: Antibacterial activity against Pseudomonas aeruginosa 14-9 after 18 to 24 hrs by two-fold serial dilution method; in short: as §1
[15] = tested on: Pseudomonas aeruginosa; assay: Antibacterial activity against Pseudomonas aeruginosa 14-14 after 18 to 24 hrs by two-fold serial dilution method; in short: as §1
[16] = tested on: Pseudomonas aeruginosa; assay: Antibacterial activity against Pseudomonas aeruginosa 14-15 after 18 to 24 hrs by two-fold serial dilution method; in short: as §1
[17] = tested on: Pseudomonas aeruginosa; assay: Antibacterial activity against Pseudomonas aeruginosa 14-16 after 18 to 24 hrs by two-fold serial dilution method; in short: as §1
[18] = tested on: Staphylococcus aureus; assay: Antibacterial activity against Staphylococcus aureus CMCC 26003 after 18 to 24 hrs by two-fold serial dilution method; in short: as §1
[19] = tested on: Staphylococcus aureus; assay: Antibacterial activity against methicillin-sensitive Staphylococcus aureus 14-1 after 18 to 24 hrs by two-fold serial dilution method; in short: as §1
[20] = tested on: Staphylococcus aureus; assay: Antibacterial activity against methicillin-sensitive Staphylococcus aureus 14-3 after 18 to 24 hrs by two-fold serial dilution method; in short: as §1
[21] = tested on: Staphylococcus aureus; assay: Antibacterial activity against methicillin-sensitive Staphylococcus aureus 14-4 after 18 to 24 hrs by two-fold serial dilution method; in short: as §1
[22] = tested on: Staphylococcus aureus; assay: Antibacterial activity against methicillin-resistant Staphylococcus aureus 14-4 after 18 to 24 hrs by two-fold serial dilution method
In short: (§2)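 Agar media, standard twofold serial dilution. MIC is the lowest concentration giving complete inhibition of bacterial growth after incubation at 35 °C for 18–24 h. Ciprofloxacin and levofloxacin were run as comparators.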

[23] = tested on: Staphylococcus aureus; assay: Antibacterial activity against methicillin-resistant Staphylococcus aureus 14-5 after 18 to 24 hrs by two-fold serial dilution method; in short: as §2
[24] = tested on: Staphylococcus epidermidis; assay: Antibacterial activity against methicillin-sensitive Staphylococcus epidermidis 14-2 after 18 to 24 hrs by two-fold serial dilution method; in short: as §1
[25] = tested on: Staphylococcus epidermidis; assay: Antibacterial activity against methicillin-resistant Staphylococcus epidermidis 14-21 after 18 to 24 hrs by two-fold serial dilution method; in short: as §2
[26] = tested on: Staphylococcus epidermidis; assay: Antibacterial activity against methicillin-resistant Staphylococcus epidermidis 14-22 after 18 to 24 hrs by two-fold serial dilution method; in short: as §2
[27] = tested on: Staphylococcus epidermidis; assay: Antibacterial activity against methicillin-resistant Staphylococcus epidermidis 14-37 after 18 to 24 hrs by two-fold serial dilution method; in short: as §2
[28] = tested on: Staphylococcus epidermidis; assay: Antibacterial activity against methicillin-resistant Staphylococcus epidermidis 14-39 after 18 to 24 hrs by two-fold serial dilution method; in short: as §2
[29] = tested on: Streptococcus pneumoniae; assay: Antibacterial activity against methicillin-resistant Streptococcus pneumoniae ATCC 19615 after 18 to 24 hrs by two-fold serial dilution method; in short: as §2
[30] = tested on: Enterococcus faecium; assay: Antibacterial activity against Enterococcus faecium 14-2 after 18 to 24 hrs by two-fold serial dilution method; in short: as §1
[31] = tested on: Enterococcus faecium; assay: Antibacterial activity against Enterococcus faecium 14-5 after 18 to 24 hrs by two-fold serial dilution method; in short: as §1
[32] = tested on: Enterococcus faecium; assay: Antibacterial activity against Enterococcus faecium 14-6 after 18 to 24 hrs by two-fold serial dilution method; in short: as §1
[33] = tested on: Enterococcus faecalis; assay: Antibacterial activity against Enterococcus faecalis 14-1 after 18 to 24 hrs by two-fold serial dilution method; in short: as §1
[34] = tested on: Enterococcus faecalis; assay: Antibacterial activity against Enterococcus faecalis 14-2 after 18 to 24 hrs by two-fold serial dilution method; in short: as §1
[35] = tested on: Staphylococcus aureus; assay: Potency index, ratio of ciprofloxacin MIC to compound MIC for methicillin-resistant Staphylococcus aureus 14-4
[36] = tested on: Staphylococcus aureus; assay: Potency index, ratio of ciprofloxacin MIC to compound MIC for methicillin-resistant Staphylococcus aureus 14-5
[37] = tested on: Staphylococcus epidermidis; assay: Potency index, ratio of ciprofloxacin MIC to compound MIC for methicillin-resistant Staphylococcus epidermidis 14-21
[38] = tested on: Staphylococcus epidermidis; assay: Potency index, ratio of ciprofloxacin MIC to compound MIC for methicillin-resistant Staphylococcus epidermidis 14-22
[39] = tested on: Staphylococcus epidermidis; assay: Potency index, ratio of ciprofloxacin MIC to compound MIC for methicillin-resistant Staphylococcus epidermidis 14-37
[40] = tested on: Staphylococcus epidermidis; assay: Potency index, ratio of ciprofloxacin MIC to compound MIC for methicillin-resistant Staphylococcus epidermidis 14-39
[41] = tested on: Enterococcus faecium; assay: Potency index, ratio of ciprofloxacin MIC to compound MIC for Enterococcus faecium 14-2
[42] = tested on: Enterococcus faecium; assay: Potency index, ratio of ciprofloxacin MIC to compound MIC for Enterococcus faecium 14-5
[43] = tested on: Enterococcus faecium; assay: Potency index, ratio of ciprofloxacin MIC to compound MIC for Enterococcus faecium 14-6
[44] = tested on: Enterococcus faecalis; assay: Potency index, ratio of ciprofloxacin MIC to compound MIC for Enterococcus faecalis 14-1
[45] = tested on: Enterococcus faecalis; assay: Potency index, ratio of ciprofloxacin MIC to compound MIC for Enterococcus faecalis 14-2
[46] = tested on: Staphylococcus aureus; assay: Potency index, ratio of levofloxacin MIC to compound MIC for methicillin-resistant Staphylococcus aureus 14-4
[47] = tested on: Staphylococcus aureus; assay: Potency index, ratio of levofloxacin MIC to compound MIC for methicillin-resistant Staphylococcus aureus 14-5
[48] = tested on: Staphylococcus epidermidis; assay: Potency index, ratio of levofloxacin MIC to compound MIC for methicillin-resistant Staphylococcus epidermidis 14-21
[49] = tested on: Staphylococcus epidermidis; assay: Potency index, ratio of levofloxacin MIC to compound MIC for methicillin-resistant Staphylococcus epidermidis 14-22
[50] = tested on: Staphylococcus epidermidis; assay: Potency index, ratio of levofloxacin MIC to compound MIC for methicillin-resistant Staphylococcus epidermidis 14-37
[51] = tested on: Staphylococcus epidermidis; assay: Potency index, ratio of levofloxacin MIC to compound MIC for methicillin-resistant Staphylococcus epidermidis 14-39
[52] = tested on: Enterococcus faecium; assay: Potency index, ratio of levofloxacin MIC to compound MIC for Enterococcus faecium 14-2
[53] = tested on: Enterococcus faecium; assay: Potency index, ratio of levofloxacin MIC to compound MIC for Enterococcus faecium 14-5
[54] = tested on: Enterococcus faecium; assay: Potency index, ratio of levofloxacin MIC to compound MIC for Enterococcus faecium 14-6
[55] = tested on: Enterococcus faecalis; assay: Potency index, ratio of levofloxacin MIC to compound MIC for Enterococcus faecalis 14-1
[56] = tested on: Enterococcus faecalis; assay: Potency index, ratio of levofloxacin MIC to compound MIC for Enterococcus faecalis 14-2

O=C(O)c1cn2c3c(c(N4C/C(=N/OCc5ccccc5)C(CNC5CC5)C4)c(F)cc3c1=O)OC[C@@H]2CF (stereo partly specified)
64 µg/mL: MIC [6] | MIC [9] | MIC [11] | MIC [15] | MIC [16]
> 64 µg/mL: MIC [3] | MIC [4] | MIC [5] | MIC [12]
0.125 µg/mL: MIC [29]
2 µg/mL: MIC [22] | MIC [25] | MIC [26] | MIC [27] | MIC [28]
4 µg/mL: MIC [2] | MIC [23]
8 µg/mL: MIC [24] | MIC [31] | MIC [32]
< 0.008 µg/mL: MIC [18]
2: Ratio [35] | Ratio [36] | Ratio [37] | Ratio [38] | Ratio [39] | Ratio [40] | Ratio [41] | Ratio [42] | Ratio [43] | Ratio [44] | Ratio [45] | Ratio [46] | Ratio [47] | Ratio [48] | Ratio [49] | Ratio [50] | Ratio [51] | Ratio [52] | Ratio [53] | Ratio [54] | Ratio [55] | Ratio [56]
1 µg/mL: MIC [1] | MIC [19] | MIC [30] | MIC [33]
32 µg/mL: MIC [7] | MIC [8] | MIC [10] | MIC [13] | MIC [14] | MIC [17]
0.25 µg/mL: MIC [34]
0.015 µg/mL: MIC [20]
0.03 µg/mL: MIC [21]
